OX1R antag-1 – human HCRTR1 antagonism | actives 0.43% (n = 330,000) | inhibition, % at 5 µM | CHO/OX1R cells, Fluo-8 calcium fluorescence, orexin A;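 active = inhibition above its plate's threshold, mean inhibition of all tested compounds on the plate plus 3 SD, cut at about 37% in these data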;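 also: 0% = orexin A challenge wells and 100% = SB-334867-A antagonist wells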
TAAR1 ag – human TAAR1 agonism; actives 0.99% (n = 360,000); Q96RJ0; activation, % at 3 µM; CHO RD-HGA16 TAAR1, Fluo-8 calcium fluorescence; vehicle wells 0%, saturating PEA agonist 100%;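 active = activation above the mean activation of all test compounds in the run plus 3 SD, cut at about 38% in these data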
Target sequence (Q96RJ0 whole entry, looked up): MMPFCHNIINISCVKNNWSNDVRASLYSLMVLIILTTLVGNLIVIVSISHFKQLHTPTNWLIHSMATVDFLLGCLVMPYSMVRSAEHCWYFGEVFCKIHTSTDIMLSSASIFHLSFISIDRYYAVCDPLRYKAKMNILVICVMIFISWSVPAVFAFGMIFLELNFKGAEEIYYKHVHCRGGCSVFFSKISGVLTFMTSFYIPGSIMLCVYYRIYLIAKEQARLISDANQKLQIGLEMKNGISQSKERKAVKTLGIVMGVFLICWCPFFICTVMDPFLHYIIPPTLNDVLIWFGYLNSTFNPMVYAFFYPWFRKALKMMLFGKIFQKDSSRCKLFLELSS
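Signal – calcium-sensitive Fluo-8 signal, excitation 470-495, emission 515-575 nm · System – RD-HGA16 (CHO) cells co-expressing Gα16 and hTAAR1 · Incubation – 17-24 h seeding, 75 min 37 °C dye, 30 min RT · Compound dosing – 3 µM single concentration · Repeats – no replicates (n 1)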
TAAR1 antagonist – antagonists of human TAAR1; Q96RJ0; CHO RD-HGA16 TAAR1, Fluo-8 calcium fluorescence, antagonist; inhibition, % at 3 µM; actives 1.5% (n = 360,000); AID 624466;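 active = inhibition above a per-plate cutoff, the mean inhibition of test compounds on that plate plus 3 SD, cut at about 49% in these data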;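 also: 0% = DMSO plus EC80 beta-PEA response and 100% = DMSO alone without agonist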
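Assay system: CHO-derived RD-HGA16 cells stably expressing human TAAR1 plus Gα16. Timing: 140 s kinetic read after compound, 140 s after agonist. Technique: kinetic Fluo-8 calcium fluorescence measurement. Measure: % inhibition of agonist calcium response.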
GPR7 antag – blocks human GPR7 receptor signaling | P48145 | GPR7-expressing cells, fluorescence antagonist assay | inhibition, % at 4.4 µM | actives 1.1% (n = 290,000) | AID 1861; in the data active = inhibition above about 16%, passing the limit was not always enough;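 also: cells stimulated with the agonist NPW; 0% = agonist with vehicle and 100% = vehicle without agonist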
Target sequence (P48145 whole entry, looked up): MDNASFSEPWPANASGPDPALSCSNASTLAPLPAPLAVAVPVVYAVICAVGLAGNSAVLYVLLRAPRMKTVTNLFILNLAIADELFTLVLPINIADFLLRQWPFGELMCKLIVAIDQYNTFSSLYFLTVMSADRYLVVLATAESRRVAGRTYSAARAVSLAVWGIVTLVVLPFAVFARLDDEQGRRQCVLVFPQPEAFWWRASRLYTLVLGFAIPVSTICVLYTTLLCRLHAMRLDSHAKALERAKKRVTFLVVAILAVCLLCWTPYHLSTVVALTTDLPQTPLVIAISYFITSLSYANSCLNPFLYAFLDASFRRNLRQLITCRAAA
OX1R antag-2 – OX1R (human) antagonism. O43613. OX1R-expressing cells, FRET antagonist read-out. inhibition, % at 6.6 µM. actives 1.8% (n = 330,000). AID 485270; in the data active = inhibition mostly above about 38%, no sharp cut-off; inactive = mostly below about 40%;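 also: 0% = agonist challenge alone and 100% = reference antagonist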
CHO parental Ca – counter-screen for OX1R antagonists: effect in parental CHO cells; actives 0.63% (n = 330,000); AID 463079; parental CHO-K1, ATP-induced calcium, Fluo-8 fluorescence; inhibition, % at 5.6 µM;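 active = inhibition above that plate's mean sample inhibition plus 3 SD, cut at about 26% in these data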;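 also: 0% = ATP-challenged DMSO wells and 100% = DMSO wells without ATP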
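Material: Parental CHO cells | Reagent: ATP | Compound dosing: Single nominal dose of 5.6 µM per compound | Detection: Intracellular calcium via Fluo-8 no-wash fluorescent dye | Read-out: % inhibition of ATP-induced calcium mobilization | Benchmarks: Low control ATP plus DMSO, high control DMSO only | Replicates: Singlicate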
nonsel antag count – nonselective antagonist in TAAR1 antagonist counter-screen; shares compounds with TAAR1 antagonist; counterscreen cell line, calcium fluorescence, antagonist mode; inhibition, % at 3 µM; actives 77% (n = 2,400); AID 651780; in the data active = inhibition above about 22%;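 also: CHO-Ga16 host cells stimulated with ATP at an EC80 level; 0% = agonist EC80 plus vehicle and 100% = vehicle without agonist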
TAAR1 antag conf – human TAAR1 antagonism, confirmed | TAAR1-expressing cells, fluorescence antagonist read-out | inhibition, % at 3 µM | shares compounds with TAAR1 antagonist | actives 40% (n = 2,400) | AID 651785; in the data active = inhibition above about 49%;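 also: CHO-Ga16 host cells challenged with agonist PEA near its EC80; 0% = agonist at EC80 plus vehicle and 100% = vehicle with no agonist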
Ga16 nonsel ag – nonselective Ga16 agonist in TAAR1 antagonist counter-screen | AID 651953 | shares compounds with TAAR1 antagonist | actives 18% (n = 2,400) | activation, % at 3 µM | Ga16-expressing cells, calcium fluorescence, agonist counterscreen; in the data active = activation above about 12%;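 also: 0% = vehicle wells and 100% = saturating stimulus response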
TAAR1 ag count – counter-screen for human TAAR1 antagonists: TAAR1 agonists | actives 2% (n = 2,400) | activation, % at 3 µM | shares compounds with TAAR1 antagonist | hTAAR1 cell line, fluorescence activation, agonist mode | AID 651955; in the data active = activation above about 37%;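 also: CHO cells stably expressing TAAR1 with calcium dye readout; 0% = DMSO vehicle and 100% = full agonist response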
An asterisk follows results filed as active; . = not tested or not shown. Most compounds without a hit are left out; they make up all but 4.6% or so of the library.

SMILES	OX1R antag-1	TAAR1 ag	TAAR1 antagonist	GPR7 antag	OX1R antag-2	CHO parental Ca	nonsel antag count	TAAR1 antag conf	Ga16 nonsel ag	TAAR1 ag count
Cc1ccc(NC(=O)c2ccc(N3CCOCC3)c([N+](=O)[O-])c2)cc1S(=O)(=O)N1CCOCC1	13	32	68*	-5	32	22	42*	60*	16*	13
CC1(C)N=C(N)N=C(N)N1c1cccc(C#N)c1	.	1	2	.	.	.	.	.	.	.
O=C(NCCc1c[nH]c2ccccc12)/C(=C\c1cccnc1)NC(=O)c1ccccc1Br	-27	16	63*	-4	23	-23	31*	53*	8	7
O=C(CSc1nc(-c2ccccc2)nn1C(=O)c1ccccc1)Nc1cccc([N+](=O)[O-])c1	2	4	20	15	22	8	.	.	.	.
CCN(C(=O)c1cnc(N2CCN(c3ncccn3)CC2)c2ccccc12)c1cccc(Cl)c1	-40	13	50*	-3	16	-12	27*	31	4	6
O=C(CC1CC1)Nc1ccc2c(c1)[C@@H]1C[C@H](CC(=O)NC3CCCC3)O[C@@H](CO)[C@@H]1O2	.	-1	86*	.	.	.	-6	5	1	5
COc1cc(C(=O)N/N=C/c2cc([N+](=O)[O-])cs2)cc(OC)c1OC	-18	-4	102*	-3	16	4	4	5	0	0
COc1ccccc1NS(=O)(=O)c1cccc(C(=O)N/N=C/c2ccc3c(c2)OCCO3)c1	-3	15	56*	-5	25	-14	32*	45	10	9
Cc1sc2ncnc(N3CCC(C(=O)Nc4cc(C(F)(F)F)ccc4OCC(F)(F)F)CC3)c2c1C	.	0	7	.	.	.	.	.	.	.
CN(Cc1ccc(F)cc1)C(=O)C(Cc1ccccc1)NC(=O)c1ccccc1 (configuration not stated)	-20	9	67*	.	41	-24	27*	55*	9	7
O=C(Cc1ccccc1)NNC(=O)c1ccc(NC(=O)c2ccccc2)cc1	-11	4	13	-8	15	-12	.	.	.	.
CCOc1ccc(/C=C2\SC(=S)NC2=O)cc1OC	-21	0	3	-20	46	2	.	.	.	.
CNc1ccc2ncc(-c3ccc(OC)c(OC)c3)n2n1	.	1	-13	.	.	.	.	.	.	.
NS(=O)(=O)c1cccc(NC(=O)c2cc(-c3cccs3)nc3ccccc23)c1	-5	11	67*	-15	17	-9	37*	50*	8	10
c1ccc(-c2cc3c(N4CCN(c5ncccn5)CC4)ncnc3s2)cc1	-35	5	55*	-3	14	-31	30*	50*	4	6
CC(C)N(Cc1ccccc1)C(=O)CN1C(=O)NC2(CCCC2)C1=O	-13	2	0	.	8	-11	.	.	.	.
O=C1CCCc2c1cc(C(=O)Nc1ccc(Br)cn1)c(=O)n2-c1ccccc1	-32	11	106*	-11	7	-16	1	-3	2	-1
COc1ccc(-c2nc3c4ccccc4ccn3c2Cc2ccsc2)cc1OC	.	-1	18	.	.	.	.	.	.	.
CC(=O)N(C)c1ccc(NC(=O)Nc2ccc(C)cc2)cc1	-8	26	57*	-6	14	-5	19	44	10	20
CCCCNC(=O)C1(C)CCCCN1C(=O)c1ccc(F)c(C)c1 (configuration not stated)	.	1	-18	.	.	.	.	.	.	.
COc1ccc(OC)c(NC(=O)CCNS(=O)(=O)c2cccc3nsnc23)c1	-25	9	-11	-5	46	-6	.	.	.	.
Cc1cc(C)cc(Nc2cc(=O)n(C3CCCCC3)c(=O)[nH]2)c1	-6	10	22	1	19	-17	.	.	.	.
CC(=O)Nc1cc(C(=O)OCC(=O)c2ccc(Cl)cc2Cl)ccc1C	-20	13	10	3	0	-10	.	.	.	.
COc1ccc(-n2nc(C(=O)NCC(=O)Nc3cc(OC)c(OC)c(OC)c3)c3ccccc3c2=O)cc1Cl	2	15	64*	0	58	-13	28*	47	8	6
CC12CCC3C(CCC4CC(O)CCC43C)C1CC(O)C2 (configuration not stated)	.	20	79*	.	.	.	35*	56*	12*	10
SMILES	OX1R antag-1	TAAR1 ag	TAAR1 antagonist	GPR7 antag	OX1R antag-2	CHO parental Ca	nonsel antag count	TAAR1 antag conf	Ga16 nonsel ag	TAAR1 ag count
COC(=O)[C@]12C[C@H](CC(=O)NCc3ccccc3)C(=O)N(Cc3ccc4c(c3)OCO4)C1=C[C@H](COCc1ccccc1)O[C@@H]2C	.	0	6	.	.	.	.	.	.	.
COCCN1C[C@@H](CO)O[C@@H](n2cnc3c(NCc4ccc(F)cc4)ncnc32)C1	.	2	2	.	.	.	.	.	.	.
O=C(Nc1ccc(Br)cc1)N1CCc2ccccc2C1	-25	16	15	-11	32	13	.	.	.	.
Cc1ccc(C)c(N2CCN(C(=O)CCS(=O)(=O)c3ccc4c(c3)NC(=O)CO4)CC2)c1	66*	18	85*	3	24	57*	43*	57*	15*	13
S=C(NCc1ccccc1)NCc1cccc(Cl)c1	.	2	-10	-10	.	.	.	.	.	.
Cc1ccc(C(=O)N2CCOCC2)cc1S(=O)(=O)N1CCCC1	-6	1	-17	-5	-1	6	.	.	.	.
Cc1cc(/C=N/NC(N)=S)c(C)n1-c1ccc(Cl)cc1	-1	5	84*	-1	8	-1	3	83*	16*	18
CCOC(=O)c1cc([N+](=O)[O-])cc([N+](=O)[O-])c1Sc1ncnc2nc[nH]c12	.	-3	-28	.	.	.	.	.	.	.
COc1ccc(C(CNC(=O)C(Cc2ccccc2)NC(N)=O)N(C)C)cc1 (configuration not stated)	-19	-4	103*	-13	1	-4	6	-2	1	2
COc1ccc(C(=O)Cn2nnc(-c3ccccc3NC(=O)c3ccco3)n2)cc1	-28	16	55*	2	14	-32	20	48	9	11
CCNC(=O)C1(C)CCN(C(=O)c2cc(F)ccc2C)C1 (configuration not stated)	.	3	-13	.	.	.	.	.	.	.

Assay outcomes from PubChem.
